Experimental data reported in PubChem BioAssay.
Calls of active or inactive are those of the source.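 Rule for the calls, unless noted: active = viability at or below 10% of carrier control in both of two separate runs; inconclusive = viability at or below 10% in only one of the two runs; inactive = the rest.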

Key:
[1] = reducers of endogenous Her2 protein level, primary screen, SKBR3 breast tumor cells, AlphaScreen, ATP viability (AID 461;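 active = Her2 level under about 52% in both replicate screens, with viability over 70% of control, limit read from the data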;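 for Her2 level: lower value means less Her2 protein in the cells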;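 for viability: percent of carrier control wells set as 100% viability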); conditions: 18-24 h, measured here: SKBR3 viability, ATP luminescence, at 10 µM
[2] = target: Receptor tyrosine-protein kinase erbB-2 (Homo sapiens) (UniProt P04626); assay: as above; conditions: 18-24 h, at 10 µM, stronger effect = lower value
Chain of Receptor tyrosine-protein kinase erbB-2 (Homo sapiens) (P04626 whole entry, looked up): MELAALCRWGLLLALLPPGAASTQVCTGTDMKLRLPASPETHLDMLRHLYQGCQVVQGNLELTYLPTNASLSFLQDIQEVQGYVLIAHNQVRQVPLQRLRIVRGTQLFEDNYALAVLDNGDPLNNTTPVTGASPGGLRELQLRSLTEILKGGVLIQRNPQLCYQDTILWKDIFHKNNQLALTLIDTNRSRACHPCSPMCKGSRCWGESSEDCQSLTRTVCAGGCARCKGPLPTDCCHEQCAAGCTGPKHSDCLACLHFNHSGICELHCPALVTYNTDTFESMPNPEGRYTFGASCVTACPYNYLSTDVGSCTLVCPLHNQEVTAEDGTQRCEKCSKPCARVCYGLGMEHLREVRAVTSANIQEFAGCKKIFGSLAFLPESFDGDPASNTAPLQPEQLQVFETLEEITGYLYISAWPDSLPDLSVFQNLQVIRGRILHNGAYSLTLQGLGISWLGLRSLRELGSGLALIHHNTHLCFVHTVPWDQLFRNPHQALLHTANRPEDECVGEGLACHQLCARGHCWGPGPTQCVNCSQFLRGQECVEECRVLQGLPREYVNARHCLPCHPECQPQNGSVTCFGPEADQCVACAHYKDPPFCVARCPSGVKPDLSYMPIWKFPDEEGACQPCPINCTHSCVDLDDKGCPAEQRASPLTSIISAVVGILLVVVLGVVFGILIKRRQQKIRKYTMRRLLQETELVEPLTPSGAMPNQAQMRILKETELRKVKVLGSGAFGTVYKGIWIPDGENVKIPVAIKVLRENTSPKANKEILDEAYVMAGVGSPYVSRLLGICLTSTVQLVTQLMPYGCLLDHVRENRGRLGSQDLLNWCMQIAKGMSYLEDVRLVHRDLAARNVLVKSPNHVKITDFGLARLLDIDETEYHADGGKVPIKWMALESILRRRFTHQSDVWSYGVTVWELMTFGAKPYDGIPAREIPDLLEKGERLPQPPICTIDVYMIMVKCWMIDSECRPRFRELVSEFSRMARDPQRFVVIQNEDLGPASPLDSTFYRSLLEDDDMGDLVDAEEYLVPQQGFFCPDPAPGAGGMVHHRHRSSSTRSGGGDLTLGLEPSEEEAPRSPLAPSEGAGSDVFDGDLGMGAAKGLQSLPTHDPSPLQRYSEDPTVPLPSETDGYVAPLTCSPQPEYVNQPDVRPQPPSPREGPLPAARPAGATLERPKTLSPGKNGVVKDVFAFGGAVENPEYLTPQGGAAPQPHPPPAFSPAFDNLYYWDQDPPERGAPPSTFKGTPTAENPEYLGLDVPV

[3] = SK-BR-3 cell growth inhibitors, pilot screen, 24 h, human (AID 572); conditions: SK-BR-3 viability, CellTiter-Glo luminescence, at 10 µM, stronger effect = lower value;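 note: compound exposure lasted between 18 and 24 h rather than exactly 24 h; 100% = carrier-treated control wells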
[4] = HUVEC growth inhibition – cell-based, human, primary screen (AID 575;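 active = viability at or below 30% in both replicate assays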;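 note: 100% = median of untreated cell wells with 0.1% DMSO on each plate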); conditions: HUVEC proliferation, CellTiter-Glo luminescence, 72 h; at 10 µM; stronger effect = lower value
Method in brief: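 Test system: HUVEC primary cells. Quantity: 1250 endothelial cells in each well. Dosing: single-point 10 µM, DMSO 0.1% final. Incubation: 72 h treatment at 37 °C. Measured by: CTG luminescence. Control set: DMSO cell controls and MePR drug controls. Plate: collagen-coated 384-well format.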

[5] = growth inhibitors of H69AR lung tumor, primary screen, human, duplicate replicates (AID 580;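 active = viability at or under a set limit in both replicates, limit being median viability minus 3 SD, cut at about 48% in these data, passing the limit was not always enough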;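 note: 100% = mean luminescence of untreated wells and 0% = no signal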); conditions: H69AR lung tumor cells viability, ATP luminescence, 72 h; at 10 µM; stronger effect = lower value
[6] = reversal of MRP1-mediated doxorubicin resistance, pilot screen, H69AR cells, doxorubicin co-treatment (AID 601;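 active = viability loss from added drug above about 55%, and viability with drug at most 40%, in both replicates, limit read from the data, passing the limit was not always enough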); conditions: CellTiter-Glo, 72 h, at 10 µM; for differential viability (reversal): stronger effect = higher value
[7] = 384-well plate pilot, post-Golgi transport modulator project, inhibition of yeast transport mutant growth (AID 636; in the data active = inhibition above about 31%); conditions: absorbance 615 nm, about 18 h, stronger effect = higher value
[8] = growth suppression of yeast trafficking mutant, preliminary HTS, modulators of trafficking downstream of Golgi apparatus project, 1536-format plate, OD 615 nm (AID 637; in the data active = inhibition above about 30%); conditions: yeast transport mutant growth, absorbance 615 nm, 18 h; stronger effect = higher value
[9] = H69AR cells + 2 uM doxorubicin, measured here: viability with 2 uM doxorubicin, stronger effect = lower value
[10] = H69AR cells, compound alone cytotoxicity

| SMILES | viability [1] [%] | Her2 level [2] | viability [3] | viability [4] | viability [5] | differential viability (reversal) ([6]; H69AR cells + 2 uM doxorubicin) | viability [6, 9] [%] | viability [6, 10] [%] | inhibition [7] | inhibition [8] |
| --- | --- | --- | --- | --- | --- | --- | --- | --- | --- | --- |
| COc1ccc(C(=O)N2CCN(c3nc4cc(C)ccc4cc3C#N)CC2)c(OC)c1 | 112 | 98% (inactive) | 112% (inactive) | 88.1% (inactive) | 85.4% (inactive) | -9.04% (inactive) | 94.5 | 85.4 | -2.73% (inactive) | -1.75% (inactive) |
| CCC(=O)N(CCCN(C)C)c1nc(-c2cc(OC)ccc2OC)cs1 | 93.5 | 87.5% (inactive) | 93.5% (inactive) | 78.2% (inactive) | 84.6% (inactive) | 11.2% (inactive) | 73.3 | 84.6 | -5.2% (inactive) | 5.08% (inactive) |
| Nc1ncnc(Nc2ccccc2C(F)(F)F)n1 | 93.5 | 110% (inactive) | 93.5% (inactive) | 99.5% (inactive) | 95.6% (inactive) | 2.26% (inactive) | 93.3 | 95.6 | 5.19% (inactive) | -11.2% (inactive) |
| O=C(CCN1C(=O)C2C3C=CC(C3)C2C1=O)Nc1c(F)cc(F)cc1Br (stereo not given) | 99.5 | 91.5% (inactive) | 99.5% (inactive) | 90.2% (inactive) | 103% (inactive) | 20.3% (inactive) | 82.6 | 103 | 1.08% (inactive) | -4.13% (inactive) |
| CC1CCN(C(=O)C2CCN(S(=O)(=O)c3cnc[nH]3)CC2)CC1 | 98 | 93% (inactive) | 98% (inactive) | 96.5% (inactive) | 103% (inactive) | 7.72% (inactive) | 95.3 | 103 | -4.61% (inactive) | 3.87% (inactive) |
| COC(=O)c1cc(NS(=O)(=O)c2ccc3c(c2)CCC(=O)N3)cc(C(=O)OC)c1 | 112 | 86% (inactive) | 112% (inactive) | 94.2% (inactive) | 96.5% (inactive) | 1.56% (inactive) | 95 | 96.5 | 0% (inactive) | -2.86% (inactive) |
| CCN(C#N)c1nc(NC(C)C)nc(NC(C)C)n1 | 96.5 | 93% (inactive) | 96.5% (inactive) | 97.6% (inactive) | 93.6% (inactive) | 4.81% (inactive) | 88.8 | 93.6 | -4.46% (inactive) | -7.17% (inactive) |
| COc1ccccc1NC(=O)CSc1nnnn1-c1ccc2c(c1)OCO2 | 92 | 84% (inactive) | 92% (inactive) | 98.7% (inactive) | 90.9% (inactive) | 15.1% (inactive) | 75.8 | 90.9 | -4.11% (inactive) | 0% (inactive) |
| Cn1cccc1C1NC(=O)c2c(sc3c2CCC(C(C)(C)C)C3)N1 (stereo not given) | 110 | 77.5% (inactive) | 110% (inactive) | 125% (inactive) | 90.4% (inactive) | -11% (inactive) | 101 | 90.4 | -9.86% (inactive) | 1.67% (inactive) |
| COc1ccc(C(=O)CSc2nnc(C3CCCCC3)n2N)c(OC)c1 | 91.5 | 105% (inactive) | 91.5% (inactive) | 119% (inactive) | 83.3% (inactive) | 2% (inactive) | 81.3 | 83.3 | -4% (inactive) | -6.23% (inactive) |
| COc1ccc2[nH]c(=O)c(CNC3CCCCC3)cc2c1 | 101 | 93% (inactive) | 101% (inactive) | 115% (inactive) | 89.5% (inactive) | 5% (inactive) | 84.5 | 89.5 | -4.16% (inactive) | 0.5% (inactive) |
| O=C(Cn1cnc2c(nnn2Cc2ccc(Cl)cc2)c1=O)NCC1CCCO1 (stereo not given) | 120 | 78% (inactive) | 120% (inactive) | 101% (inactive) | 106% (inactive) | 10.8% (inactive) | 94.7 | 106 | -10.1% (inactive) | -1.27% (inactive) |
| COCCNC(=O)C(c1ccc(C)o1)N(Cc1ccc(F)cc1)C(=O)Cn1nnc2ccccc21 (stereo not given) | 89.5 | 95% (inactive) | 89.5% (inactive) | 95.7% (inactive) | 97.8% (inactive) | 3.14% (inactive) | 94.7 | 97.8 | 6.62% (inactive) | -1.31% (inactive) |
| O=C(c1cccc(Cl)c1)N1CCN(Cc2ccncc2)CC1 | 92 | 96.5% (inactive) | 92% (inactive) | 96.2% (inactive) | 105% (inactive) | 9.47% (inactive) | 95.8 | 105 | -0.27% (inactive) | 6.89% (inactive) |
